Rpn11 block = inhibitors of human proteasome Rpn11; inhibition, % at 20 µM; O00487; human 26S proteasome, Ub4-pepOG fluorescence polarization; 20S core pre-blocked with epoxomicin; actives 0.59% (n = 360,000); AID 588493;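 active means inhibition at 20 µM, scaled to each plate's controls, above about 33%, limit read from the data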
DNMT1 inh = blocks human DNA methyltransferase DNMT1; inhibition (reported as % activation of signal), % at 10 µM; actives 0.83% (n = 360,000); DNMT1 molecular beacon, Hinp1I cleavage, fluorescence; in the data active means inhibition above about 50%
Scp1 inh = blocks human Scp-1 phosphatase activity | AID 493091 | actives 0.88% (n = 340,000) | Recombinant Scp1, phosphopeptide, malachite green phosphate absorbance | inhibition, % at 20 µM;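 active means inhibition above about 50% at 20 µM, limit read from the data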;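 further: plate controls were DMSO wells with enzyme for no effect and wells lacking enzyme for full effect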
Target sequence (Q9GZU7 76-261 limits assumed): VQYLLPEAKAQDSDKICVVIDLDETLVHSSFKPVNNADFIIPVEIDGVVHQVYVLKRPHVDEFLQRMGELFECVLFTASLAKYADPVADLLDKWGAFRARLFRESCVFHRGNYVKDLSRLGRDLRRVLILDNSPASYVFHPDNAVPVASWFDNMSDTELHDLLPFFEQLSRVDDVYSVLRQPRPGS
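Times: enzyme reaction 45 min at room temperature, colour 5 min, stabilisation 30 min. Material: SCP-1 catalytic fragment, aa 76-261. Medium: Acidic Tris acetate buffer with magnesium and detergent. Signal: colorimetric free-phosphate detection, absorbance 630 nm. Read-out basis: % inhibition of SCP-1 phosphate liberation. Reagent: Phosphorylated 17-residue peptide substrate.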
SUMO1 PPI mod = modulators of human SUMO1-mediated protein-protein interactions; actives 0.33% (n = 360,000); AID 602429; SUMO1 binding to a labelled peptide, TR-FRET, 1 h; P63165; inhibition, % at 20 µM; in the data active means inhibition above about 37%
Target sequence (P63165 whole entry, looked up): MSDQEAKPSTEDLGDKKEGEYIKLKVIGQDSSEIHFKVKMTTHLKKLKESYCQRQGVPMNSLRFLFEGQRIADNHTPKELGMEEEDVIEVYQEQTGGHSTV
LMPTP inh = LMPTP (human) inhibition. recombinant LMPTP-A, OMFP fluorogenic substrate, fluorescence intensity. inhibition, % at 20 µM. actives 0.22% (n = 360,000). AID 651560;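 active means compounds that cut the enzyme signal by at least half of the control window in the single-dose screen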;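 further: plate controls were DMSO wells with enzyme plus substrate for no effect and substrate without enzyme for full effect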
Target sequence (P24666 whole entry, looked up): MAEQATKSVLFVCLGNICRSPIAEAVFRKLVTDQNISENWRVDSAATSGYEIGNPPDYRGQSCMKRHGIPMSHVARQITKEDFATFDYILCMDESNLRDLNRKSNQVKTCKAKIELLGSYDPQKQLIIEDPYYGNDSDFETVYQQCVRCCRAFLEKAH
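Test system: LMPTP-A phosphatase enzyme; input: 0.625 nM LMPTP-A final; reagent: OMFP substrate, 400 µM final; compound dosing: 20 µM single dose, 3% DMSO; incubation: 50 min dark incubation at room temperature; measured by: endpoint fluorescence intensity from OMFP dephosphorylation; measure: % inhibition relative to no-enzyme and uninhibited control wells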
STEP block = STEP (human) phosphatase inhibition. P54829. recombinant STEP, OMFP fluorogenic substrate, fluorescence. inhibition, % at 20 µM. actives 0.25% (n = 360,000). AID 588621;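 active means inhibition at 20 µM, scaled per plate between control wells, above about 37%, limit read from the data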;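 further: 0% = DMSO with enzyme and substrate and 100% = substrate only without enzyme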
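Assay system: isolated STEP enzyme. Buffer or medium: pH 6.0 Bis-Tris with DTT and Tween 20. Also added: fluorogenic phosphatase substrate OMFP at 25 µM final. Dosing: 20 µM, 1% DMSO. Timing: 20 min reaction, room temperature, in the dark. Measured by: fluorescence intensity, excitation 480 nm, emission 540 nm. Evaluation: normalized % inhibition.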
Scp1 confirm = Scp-1 (human) inhibition, single-dose confirmed; AID 540281; actives 61% (n = 2,500); shares compounds with Scp1 inh; inhibition, % at 20 µM; recombinant SCP-1 catalytic domain, phosphate release, malachite green absorbance;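 further: plate controls were DMSO with enzyme for no effect and buffer wells lacking enzyme for full effect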
Scp-1 MG ctr = colorimetric interference in Scp-1 counter-screen. shares compounds with Scp1 inh. Colorimetric interference counterscreen, malachite green absorbance 630 nm. apparent inhibition (interference), % at 20 µM. 2,500 tested, under 10 active. AID 540313;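 further: compounds added after enzyme reaction finished so only phosphate colour detection is probed; plate controls were DMSO wells with completed Scp-1 reaction for no effect and substrate wells lacking enzyme for full effect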
Scp-1 Tm shift = binds human Scp-1, shifting its melting temperature | shares compounds with Scp1 inh | Recombinant SCP1, Sypro Orange thermal shift Tm | thermal shift relative to vanadate control, % at 40 µM | actives 25% (n = 1,500);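 active means substances whose mean melting-temperature shift, as a percentage of the reference inhibitor's shift, reaches about 5.3%, limit read from the data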;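 further: 0% = Tm of DMSO wells and 100% = Tm with sodium orthovanadate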
* hit, by the source's call; ! = not active in a repeat. Only some compounds are listed: those with a hit (about 2.3% of all), similar ones and a draw of the others.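 How the source made its calls, unless noted: active means inhibition of at least 30% at 20 µM; inactive means the rest.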

`C=CC[N+]1(C)CC[C@]23c4c5ccc(O)c4O[C@H]2C(=O)CC[C@@]3(O)[C@H]1C5` (stereo not given in full) gave Rpn11 block -3, DNMT1 inh 4, Scp1 inh 98*, SUMO1 PPI mod 1, LMPTP inh -1, STEP block -4, Scp1 confirm 93*, Scp-1 MG ctr -8 and Scp-1 Tm shift -24.
Screening CC(C)(C)N1C(=O)NC(=O)/C(=C\c2ccc3c(c2)CCN3CCCCl)C1=O returned DNMT1 inh -9, Scp1 inh 5, SUMO1 PPI mod -13, LMPTP inh 1 and STEP block 2.
For C=Cc1cc(OC)c2c(c1)c(=O)oc1c2cc(OC)c2c(O)ccc(C3OC(C)C(O)C(C)(O)C3O)c21 (stereo not given) the results were Rpn11 block -10, DNMT1 inh 62*, Scp1 inh 81*, SUMO1 PPI mod 48*, LMPTP inh 11 and STEP block 8.
`CN1C(=O)C2C[C@@]3(Br)c4ccccc4N(OOSc4ccccc4)[C@H]3N2C(=O)[C@@H]1Cc1ccccc1` (stereo not given in full) gave Rpn11 block -1, DNMT1 inh -2, Scp1 inh -2, SUMO1 PPI mod 2, LMPTP inh 2 and STEP block 0.
O=C(O)CC1OCC=C2CN3CCC45C6=CC(=O)C(=O)C([N+](=O)[O-])=C6NC4C1C2CC35 (stereo not given) was read as Rpn11 block -4, DNMT1 inh 58*, Scp1 inh 21, SUMO1 PPI mod 30, LMPTP inh 15 and STEP block 18.
`CCOC(=O)[C@]1(C#N)[C@@H]2C=CC(C(C)=O)=CN2[C@@H](C(N)=O)[C@@H]1c1ccsc1` gave Rpn11 block -8, DNMT1 inh -5, Scp1 inh -5, SUMO1 PPI mod 67*, LMPTP inh 0 and STEP block 4.
`COC(=O)C1=C(c2ccc(-c3ccccc3)c(F)c2)C[C@@H]2CC[C@H]1N2C(=O)NC1Cc2ccccc2C1` gave Rpn11 block 3, DNMT1 inh -10, Scp1 inh -8, SUMO1 PPI mod 0, LMPTP inh 7 and STEP block 2.
O=c1[nH]c(O)c(/C=C2/C=CC(c3cc(Cl)ccc3Cl)=N2)c(=O)[nH]1 was read as Rpn11 block 15, DNMT1 inh 17, Scp1 inh -7, SUMO1 PPI mod 57*, LMPTP inh 46, STEP block 0, Scp1 confirm 25 and Scp-1 MG ctr -20.
`C[N+]1(C)CCc2cc3c(cc2[C@H]1[C@@H]1OC(=O)c2c1ccc1c2OCO1)OCO3` gave Rpn11 block 2, DNMT1 inh -1, Scp1 inh 99*!, SUMO1 PPI mod 3, LMPTP inh -1, STEP block 2, Scp1 confirm 82*, Scp-1 MG ctr -15 and Scp-1 Tm shift -24.
`CC(C)OC(=O)c1c(N)n(Cc2ccco2)c2nc3ccccc3nc12` gave Rpn11 block 1, DNMT1 inh -14, Scp1 inh -5, SUMO1 PPI mod 4, LMPTP inh -2 and STEP block 2.
Cc1nc2c(=O)n(C)c(=O)nc-2n(C)n1 was read as Rpn11 block 3, DNMT1 inh 128*, Scp1 inh 0, SUMO1 PPI mod 29, LMPTP inh 73* and STEP block 79*.
For CN1CCC(O)(c2cccs2)C(C(=O)c2cccs2)C1 (stereo not given) the results were Rpn11 block -3, DNMT1 inh 2, Scp1 inh -10, SUMO1 PPI mod 1, LMPTP inh -1 and STEP block 6.
O=C1CC[C@@]2(O)[C@H]3Cc4ccc(O)c5c4[C@@]2(CCN3CC2CC2)[C@H]1O5 was read as Rpn11 block -9, DNMT1 inh 4, Scp1 inh -6, SUMO1 PPI mod -3, LMPTP inh -1 and STEP block -3.
`Nc1c(C(=O)NC2CCCC2)c2nc3ccccc3nc2n1CC1CCCO1` (stereo not given) gave Rpn11 block 20, DNMT1 inh 47, Scp1 inh 6, SUMO1 PPI mod 41*, LMPTP inh 8 and STEP block 0.
For CC(C)CNc1c2c(nc3ccccc13)CCC2 the results were Rpn11 block -1, DNMT1 inh 2, Scp1 inh -3, SUMO1 PPI mod 39*, LMPTP inh 25 and STEP block 0.
Screening COc1ccc(CN2CCNCC2)c(OC)c1OC returned Rpn11 block -2, DNMT1 inh 1, Scp1 inh 99*!, SUMO1 PPI mod -2, LMPTP inh -4, STEP block -3, Scp1 confirm 95*, Scp-1 MG ctr -10 and Scp-1 Tm shift -14.
`CC1CC2CC(=O)CCC2(C)C2CCC3(C)C(O)CCC3C12` (stereo not given) gave Rpn11 block -3, DNMT1 inh -1, SUMO1 PPI mod 6, LMPTP inh -1 and STEP block 1.
For CCCCCN1C(=O)c2cc(OC)ccc2[C@@]2(C(=O)OCC)Cc3cc(OC)ccc3[C@@H]12 the results were SUMO1 PPI mod 16 and LMPTP inh 5.
Screening C[n+]1c(-c2ccccc2)cc(CCCCc2cc(-c3ccccc3)[n+](C)c(-c3ccccc3)c2)cc1-c1ccccc1 returned Rpn11 block 7, DNMT1 inh 21, Scp1 inh 47, SUMO1 PPI mod -30, LMPTP inh 50* and STEP block 4.
For O=C(/C=C/c1ccccc1)N1Cc2ccccc2-n2nncc2C1 the results were Rpn11 block -8, DNMT1 inh 3, SUMO1 PPI mod -11, LMPTP inh -1 and STEP block 1.
For O=C1NC(=O)N(Cc2ccco2)C(=O)/C1=C/C=C/c1ccco1 the results were Rpn11 block 141*, DNMT1 inh 97*, Scp1 inh 81*, SUMO1 PPI mod 92*, LMPTP inh 23 and STEP block 40*.

Bioassay records as filed in PubChem.
